The target in data set [1] is T1, Free fatty acid receptor 4 (Homo sapiens, UniProt Q5NUL3).
T1 sequence (Q5NUL3 whole entry): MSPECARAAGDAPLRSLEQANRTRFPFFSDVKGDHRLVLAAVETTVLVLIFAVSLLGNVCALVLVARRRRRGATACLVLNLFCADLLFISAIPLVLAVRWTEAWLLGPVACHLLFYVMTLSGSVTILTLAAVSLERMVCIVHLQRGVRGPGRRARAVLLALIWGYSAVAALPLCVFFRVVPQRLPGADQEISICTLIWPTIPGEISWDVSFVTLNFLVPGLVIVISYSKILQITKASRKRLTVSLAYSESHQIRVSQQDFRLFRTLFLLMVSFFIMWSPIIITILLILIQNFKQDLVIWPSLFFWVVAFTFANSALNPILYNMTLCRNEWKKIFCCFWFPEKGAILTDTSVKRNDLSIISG
Briefly: Agonist activity at human FFA4 receptor expressed in human U2OS cells co-expressing Galpha16 assessed as calcium mobilization by Fluo-4 dye based FLIPR assay. Format: functional, cell-based. The method in brief:
(§1)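 U2OS cells transiently expressing human FFA1 or FFA4. Agonism measured from a ten-point dose-response curve with FLIPR readout, giving EC50 (nM) and efficacy (% max response). Values are means of three experiments.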
In general terms: A change in cytosolic calcium serves as a functional read-out for many receptors and channels.

For data set [2], the target named is T2, Free fatty acid receptor 1 (Homo sapiens, UniProt O14842). Briefly: Agonist activity at human FFA1 receptor expressed in human U2OS cells co-expressing Galpha16 assessed as calcium mobilization by Fluo-4 dye based FLIPR assay. Particulars: for pEC50: read-out: EC50. Format: functional, cell-based. The method, boiled down:
as §1

For data set [3], the target named is T3, Free fatty acid receptor 4 (Homo sapiens) (UniProt Q5NUL3).
T3 sequence (whole entry): T1 sequence (Q5NUL3 whole entry)
In words: Agonist activity at human FFA4 receptor expressed in human U2OS cells co-expressing Galpha16 assessed as calcium mobilization by Fluo-4 dye based FLIPR assay relative to GSK137647A. In kind it is functional, cell-based. The method, boiled down:
as §1

Data set [4] concerns the target T2, Free fatty acid receptor 1. Briefly: Agonist activity at human FFA1 receptor expressed in human U2OS cells co-expressing Galpha16 assessed as calcium mobilization by Fluo-4 dye based FLIPR assay relative to GSK137647A. In kind it is functional, cell-based. The method in brief: as §1
Data set [5] is described as follows: Clearance in C57BL/6J mouse at 3 mg/kg, iv. In kind it is ADME, organism-based. Particulars: in vivo. The method, boiled down: (§2)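 C57BL/6J mice (n = 2) dosed intravenously at 3 or 4.2 mg/kg. Clearance (mL/min/kg) and AUC (hr*ng/mL) derived from plasma concentrations.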
Data set [6] is described as follows: AUC in C57BL/6J mouse at 3 mg/kg, iv. Particulars: in vivo. Format: ADME, organism-based. The method in brief:
as §2

Data set [7] can be described thus: Cmax in C57BL/6J mouse at 10 mg/kg, po. In kind it is ADME, organism-based. Also noted: dose 10 mg/kg, route oral. Particulars: in vivo. The method in brief: (§3)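 C57BL/6J mice (n = 2), single oral dose of 10 mg/kg given as a suspension in 0.5% HMPC: 0.1% Tween. Plasma Cmax and AUC (hr*ng/mL) measured; %F calculated against the IV leg.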
Data set [8] in a line: AUC in C57BL/6J mouse at 10 mg/kg, po. Format: ADME, organism-based. Particulars: in vivo. The method in brief: as §3
Data set [9] is described as follows: Oral bioavailability in C57BL/6J mouse at 10 mg/kg. As to conditions: in vivo. In kind it is ADME, organism-based. The method, boiled down: as §3
The nature of data set [10]: Tmax in C57BL/6J mouse at 10 mg/kg, po. As to conditions: in vivo. Format: ADME, organism-based.
The nature of data set [11]: Volume of distribution at steady state in C57BL/6J mouse at 3 mg/kg, iv or 10 mg/kg, po. Format: ADME, organism-based. Particulars: in vivo, read-out: Vdss.
Data set [12] can be described thus: Protein binding in human plasma. Format: ADME, cell-free. As to conditions: read-out: PPB.
The species entered for data set [13] is Homo sapiens. In words: Selectivity ratio of EC50 for human FFA4 receptor expressed in human U2OS cells co-expressing Galpha16 to EC50 for human FFA1 receptor expressed in human U2OS cells co-expressing Galpha16. Format: cell-based.
The species entered for data set [14] is Homo sapiens. Briefly: Selectivity ratio of EC50 for human FFA1 receptor expressed in human U2OS cells co-expressing Galpha16 to EC50 for human FFA4 receptor expressed in human U2OS cells co-expressing Galpha16. Format: cell-based.

pEC50: −log10 of the molar value.

T2 sequence (O14842 whole entry): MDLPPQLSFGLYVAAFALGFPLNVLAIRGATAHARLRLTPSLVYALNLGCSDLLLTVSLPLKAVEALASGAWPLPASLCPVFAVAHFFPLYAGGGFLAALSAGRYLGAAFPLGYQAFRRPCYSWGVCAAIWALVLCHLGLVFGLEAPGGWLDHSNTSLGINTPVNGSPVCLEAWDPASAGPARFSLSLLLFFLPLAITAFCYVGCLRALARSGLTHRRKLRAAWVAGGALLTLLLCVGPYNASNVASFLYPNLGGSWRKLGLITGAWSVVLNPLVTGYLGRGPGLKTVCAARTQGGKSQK

Take `Cc1ccc(Cl)c(COc2ccc(CCC(=O)O)cc2C)c1`: the negative logarithm of the EC50 (pEC50) (as a rule, the EC50 on a negative log10 scale, so that one unit is a factor of ten) was 6.73 in data set [1] and 4.74 in data set [2]. Moreover, the %max stood at 115% in [3] and 243% in data set [4]. Besides, the clearance (in general, a measure of how efficiently the substance is removed, as volume per time) in data set [5] was determined as 18 mL/min/kg. Further, the AUC (commonly the area under the concentration-time curve, a measure of exposure) was 2860 ng·h/mL in data set [6] and 4400 ng·h/mL in data set [8]. Further, the peak level in data set [7] (Cmax) was 3030 ng/mL. Also, the bioavailability (usually dose-corrected exposure relative to a reference, in per cent) in data set [9] is 46%. Besides, the Tmax (in general, the time at which the peak concentration occurs) in [10] was in the range of 15 to 30 min. For the same compound, the Vd in [11] is less than 2 L/kg. In addition, in data set [12], the fraction unbound was less than 0.01.
`Cc1cc(CCC(=O)O)ccc1OCc1ccccc1OC(C)C`: the pEC50 is 6.57 in [1] and less than 4.52 in data set [2]. Besides, the %max in data set [3] was determined as 118%.
For the compound `Cc1cc(OCc2ccccc2SC(F)(F)F)ccc1CCC(=O)O`, the values for the pEC50 in [1] and in data set [2] were 6.14 and 5.81, respectively. Moreover, the values for the %max in data set [3] and in data set [4] were 90% and 108%, respectively.
For the compound `Cc1cc(CCC(=O)O)ccc1OCc1ccccc1C(F)(F)F`, the pEC50 is 6.27 in [1] and 5.07 in data set [2]. Further, the results for the %max in data set [3] and in data set [4] were 103% and 95%, respectively.
In the case of `O=C(O)CCc1ccc(OCc2cccc(Oc3ccccc3)c2)cc1`, in [1], the pEC50 is 6.01. In addition, the %max turned out to be 85% in data set [3] and 106% in data set [4]. In addition, the Ratio EC50 in [13] was found to be 17.
Regarding `Cc1cc(CCC(=O)O)cc(C)c1OCc1ccccc1SC(F)(F)F`, the results for the pEC50 in [1] and in [2] were 6.18 and 4.66, respectively. For the same compound, the values for the %max in data set [3] and in data set [4] were 102% and 115%, respectively.
With `O=C(O)CCc1ccc(OCc2ccccc2SC(F)(F)F)c(CO)c1`, the pEC50 in [1] was 5.23; in data set [2] it was less than 4.52. Further, in [3], the %max stood at 53%.
For the compound `COc1cc(CCC(=O)O)ccc1OCc1ccccc1SC(F)(F)F`, the pEC50 was 5.70 in data set [1] and less than 4.52 in data set [2]. Further, the %max in data set [3] came out at 110%.
Take `Cc1cc(COc2ccc(CCC(=O)O)cc2C)cc(Oc2ccccc2)c1`: the pEC50 in data set [1] is 7.40; in [2], 5.79. For the same compound, the %max in data set [3] was found to be 97%; in data set [4], 85%.
On to `Cc1cc(CCC(=O)O)ccc1OCc1ccccc1Br`, for which the figures for the pEC50 in data set [1] and in [2] were 6.63 and less than 4.52, respectively. In data set [3], the %max is 116%.
In the case of `Cc1cc(CCC(=O)O)ccc1OCc1cccc(Oc2ccccc2)c1`, the pEC50 was 6.25 in data set [1] and 5.42 in data set [2]. Also, the %max in [3] is 95%; in data set [4], 90%.
The like results for `Cc1cc(CCC(=O)O)ccc1OCc1ccccc1Cl` were, in that order, 6.01, 4.94, 130% and 80%.
On to `O=C(O)CCc1ccc(OCc2ccccc2SC(F)(F)F)c2ccccc12`, for which the values for the pEC50 in [1] and in [2] were 5.64 and less than 4.52, respectively. For the same compound, the %max in data set [3] was found to be 105%.
Take `CC(CC(=O)O)c1ccc(OCc2ccccc2SC(F)(F)F)cc1` (centres undefined): the pEC50 in data set [1] is 4.94; in [2], 4.88. Also, the %max in data set [4] is 109%.
Consider `Cc1cc(CCC(=O)O)ccc1OCc1ccccc1SC(F)(F)F`, for which the pEC50 in data set [1] is 6.70; in data set [2], 5.07. For the same compound, the values for the %max in data set [3] and in data set [4] were 108% and 81%, respectively.
Take `Cc1cc(C)cc(COc2ccc(CCC(=O)O)cc2C)c1`: the pEC50 in data set [1] was 7.22; in data set [2], 5.42. Also, the %max in [3] was determined as 66%; in [4], 97%. Further, the clearance in [5] came to 35 mL/min/kg. Moreover, the values for the AUC in [6] and in data set [8] were 1420 ng·h/mL and 2600 ng·h/mL, respectively. For the same compound, in data set [7], the Cmax (in general, the maximum level reached in the sampled fluid or tissue) stood at 2630 ng/mL. In [9], this compound had a bioavailability of 55%. In addition, the Tmax in data set [10] is 15 to 30 min. Besides, the Vd in data set [11] is less than 2 L/kg. In data set [12], the fraction unbound was less than 0.01.
As to `Cc1ccc(OC(C)C)c(COc2ccc(CCC(=O)O)cc2C)c1`, the pEC50 in data set [1] was 6.76; in data set [2], 4.71. For the same compound, the %max turned out to be 106% in data set [3] and 154% in data set [4].
For the compound `Cc1ccc(Br)c(COc2ccc(CCC(=O)O)cc2C)c1`, the pEC50 in [1] is 7.28; in data set [2], less than 4.52. In addition, the %max in [3] amounted to 118%.
For `O=C(O)CCc1ccc(OCc2ccccc2SC(F)(F)F)c(Cl)c1`, the pEC50 in data set [1] is 6.97; in data set [2], less than 5.00. The EC50 in data set [2] (read-out: pEC50 (converted)) was greater than 31600 nM. Besides, the %max in [3] was determined as 80%.
Take `O=C(O)COc1ccc(OCc2ccccc2SC(F)(F)F)cc1`: the values for the pEC50 in data set [1] and in data set [2] were 5.00 and less than 4.52, respectively. Besides, the %max in data set [3] was 85%.
As to `Cc1cccc(COc2ccc(CCC(=O)O)cc2C)c1`, the negative-log EC50 (pEC50) is 6.56 in data set [1] and less than 4.52 in data set [2]. The %max in [3] is 100%. In addition, the clearance in [5] was determined as 12 mL/min/kg. In addition, the results for the AUC in data set [6] and in data set [8] were 4100 ng·h/mL and 5350 ng·h/mL, respectively. Further, in data set [7], the highest concentration (Cmax) was found to be 3080 ng/mL. Besides, the bioavailability in data set [9] is 39%. Moreover, the Tmax in data set [10] was 15 to 30 min. Further, the Vd in data set [11] is less than 2 L/kg. Moreover, the fraction unbound in [12] was less than 0.01.
With `Cc1cc(CCC(=O)O)ccc1OCc1ccccc1`, the values for the pEC50 in [1] and in data set [2] were 6.12 and less than 4.52, respectively. Besides, the %max in [3] was 83%.
As for `Cc1cc(CCC(=O)O)ccc1OCc1cccc(C(F)(F)F)c1`, the pEC50 in [1] was 6.05; in [2], less than 4.52. The %max in data set [3] was 117%.
For `CC(C)Cc1cc(CCC(=O)O)ccc1OCc1ccccc1SC(F)(F)F`, the pEC50 is 5.02 in data set [1] and less than 4.52 in data set [2]. For the same compound, the %max in data set [3] was determined as 161%.
Turning to `Cc1cc(CCC(=O)O)ccc1OCc1cccc(Cl)c1`, the pEC50 in data set [1] is 6.44; in [2] it was 4.99. Moreover, the %max in [3] worked out at 104%; in data set [4], 60%.
In the case of `Cc1cc(CCC(=O)O)ccc1OCc1cc(C(F)(F)F)ccc1O`, in data set [1], the pEC50 was 5.00. Also, the %max in data set [3] amounted to 78%.
`Cc1cc(COc2ccc(CCC(=O)O)cc2C)cc(OC(C)C)c1`: the results for the pEC50 in [1] and in [2] were 7.22 and less than 4.52, respectively. Besides, in [3], the %max came out at 112%. Besides, in data set [5], the clearance is 43 mL/min/kg. Moreover, the AUC in [6] was 1170 ng·h/mL; in [8] it was 767 ng·h/mL. This compound also showed a Cmax in data set [7] of 687 ng/mL. In addition, the bioavailability in data set [9] was 20%. Further, the time of peak concentration (Tmax) in data set [10] lay within 15 to 30 min. Also, the Vd in data set [11] was less than 2 L/kg. Also, the fraction unbound in data set [12] is less than 0.01.
As to `O=C(O)CCc1ccc(OCc2ccccc2SC(F)(F)F)cc1`, the results for the pEC50 in data set [1] and in data set [2] were 6.17 and 5.85, respectively. Moreover, the %max in [3] was 105%; in data set [4], 74 to 77%. Besides, the Ratio EC50 in data set [14] worked out at 2.
For the compound `Cc1c(CCC(=O)O)ccc(OCc2ccccc2SC(F)(F)F)c1C`, the values for the pEC50 in data set [1] and in [2] were 6.52 and less than 4.52, respectively. In data set [3], the %max stood at 77%.
With `O=C(O)CC(O)c1ccc(OCc2ccccc2SC(F)(F)F)cc1` (centres undefined), the pEC50 in data set [1] is less than 4.52.

Values taken from ChEMBL document CHEMBL3994633, “Exploration of phenylpropanoic acids as agonists of the free fatty acid receptor 4 (FFA4): Identification of an orally efficacious FFA4 agonist” (Bioorg Med Chem Lett, 2017).
